Screening data (PubChem)
TRPC4 inh: TRPC4 (mouse) channel inhibition; Q9QUQ5; 300,000 compounds, 0.39% hits; HEK293 TRPC4beta/mu-opioid, DAMGO-evoked Fluo4 calcium flux; stronger effect = lower value; B-score at 10 µM;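 active means B-score over 3 SD under the library average, no early fluorescence shift, positive overall ratio signal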
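test system = HEK293 cells with stable TRPC4beta plus mu-opioid receptor expression | detection = Fluo4 Ca2+ flux fluorescence | read-out = integrated fluorescence ratio relative to baseline, converted to per-well B score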
TRPC6 inhibitor: inhibitors of mouse TRPC6 channel; B-score at 10 µM; 310,000 compounds, 1.1% hits; HEK293-TRPC6, membrane potential dye, ACh-evoked depolarization; stronger effect = lower value; Q61143; AID 2553;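 active means B-score under library mean minus 3 SD, initial fluorescence not abnormally high, positive integrated signal ratio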;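 further: B-score derived from integrated fluorescence ratio over the kinetic read; more negative B-score means stronger inhibition of depolarization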
Target sequence (Q61143 whole entry, looked up): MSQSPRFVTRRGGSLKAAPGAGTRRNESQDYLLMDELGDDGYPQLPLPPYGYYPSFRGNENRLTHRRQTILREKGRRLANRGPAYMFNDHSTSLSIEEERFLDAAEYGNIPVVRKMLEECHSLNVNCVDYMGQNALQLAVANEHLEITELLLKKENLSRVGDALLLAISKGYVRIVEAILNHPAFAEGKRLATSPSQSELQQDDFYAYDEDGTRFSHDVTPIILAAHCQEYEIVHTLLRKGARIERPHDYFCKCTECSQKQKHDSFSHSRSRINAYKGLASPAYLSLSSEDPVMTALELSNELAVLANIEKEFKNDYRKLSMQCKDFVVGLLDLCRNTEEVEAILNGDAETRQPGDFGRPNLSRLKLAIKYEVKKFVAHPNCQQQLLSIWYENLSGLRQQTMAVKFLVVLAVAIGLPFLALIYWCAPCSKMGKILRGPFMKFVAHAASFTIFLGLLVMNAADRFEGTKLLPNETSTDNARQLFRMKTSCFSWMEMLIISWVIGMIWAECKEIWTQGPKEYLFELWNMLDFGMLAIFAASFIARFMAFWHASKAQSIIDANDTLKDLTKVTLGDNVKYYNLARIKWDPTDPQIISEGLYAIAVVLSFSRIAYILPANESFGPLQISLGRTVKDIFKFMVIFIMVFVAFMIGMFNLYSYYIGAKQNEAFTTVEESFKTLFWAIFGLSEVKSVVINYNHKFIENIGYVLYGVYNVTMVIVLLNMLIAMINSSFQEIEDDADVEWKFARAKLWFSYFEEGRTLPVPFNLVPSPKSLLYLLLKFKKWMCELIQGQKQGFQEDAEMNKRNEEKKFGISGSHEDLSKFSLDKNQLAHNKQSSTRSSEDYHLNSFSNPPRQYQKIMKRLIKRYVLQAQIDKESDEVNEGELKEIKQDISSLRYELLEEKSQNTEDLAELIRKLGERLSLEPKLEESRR
TRPC4 agonist: activators of mouse TRPC4 channel; 310,000 compounds, 0.49% hits; HEK293 TRPC4beta/mu-opioid, Fluo4 calcium fluorescence; stronger effect = higher value; B-score at 10 µM; AID 2237;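 active means B-score above 5 SD of library B-scores, and initial fluorescence ratio not above library mean plus 5 SD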;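 further: positive B-score marks a calcium rise read as TRPC4 activation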
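Assay system: HEK293 cells stably co-expressing mouse TRPC4beta and mu-opioid receptor / Timing: Fluo4 dye loading 45 min at room temperature, 110 s recording / Signal: Fluo4 calcium-sensitive dye fluorescence, kinetic, 1 Hz baseline / Read-out: integrated baseline-normalised fluorescence ratio, converted to per-well B score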
FID counter: displaces DNA intercalator in HCV helicase counter-screen; DNA fluorescent intercalator displacement, fluorescence; inhibition, % at 7.9 µM; AID 1845; 290,000 compounds, 0.17% hits; in the data active means inhibition above about 37%;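 further: 0% = vehicle and 100% = reference compound; higher means more ethidium bromide displaced from hairpin DNA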
TRPC6 act: activates the mouse TRPC6 cation channel. Q61143. HEK293-TRPC6 membrane potential dye fluorescence; stronger effect = higher value. AID 2550. B-score at 10 µM. 310,000 compounds, 0.13% hits;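 active means B-score of the integrated fluorescence ratio above library mean plus 3 SD, and starting fluorescence ratio within library mean plus 5 SD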;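 further: higher score means more depolarization so channel activation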
TRPC4 potent: allosteric potentiators of mouse TRPC4 channel. HEK293 TRPC4beta/mu-opioid, DAMGO EC20, Fluo-4 Ca2+ flux; stronger effect = higher value. B-score at 10 µM. 310,000 compounds, 0.42% hits. AID 2227;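 active means B-score of calcium response area above 5 SD of library B-scores, with initial fluorescence ratio within 5 SD of library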;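 further: B-score of integrated fluorescence ratio over time as area under calcium response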
An asterisk follows results filed as active; i = inactive; . = no result shown. Shown are actives, neighbours in structure and some others; about 2.3% of the full set was active somewhere.

SMILES	TRPC4 inh	TRPC6 inhibitor	TRPC4 agonist	FID counter	TRPC6 act	TRPC4 potent
COc1nc(-c2ccccc2Cl)ccc1C#N	-6*	i	i	4.0	i	i
COc1ccc(C(CNC(=O)c2cccc(S(=O)(=O)Nc3ccc(C)cc3)c2)N2CCCCC2)cc1 (configuration not stated)	i	i	i	.	i	i
Cc1onc(-c2ccccc2)c1C(=O)NNC(=S)NC(=O)c1ccc2c(c1)OCO2	i	i	79*	-10.9	i	i
COc1ccc2ccccc2c1C(O)c1nccn1C (configuration not stated)	i	i	i	45.5*	i	i
CSCC[C@H](NC(=O)[C@@H]1Cc2ccccc2CN1)C(=O)Nc1ccc2c(c1)OCO2	i	i	i	8.5	i	i
O=S(=O)(c1ccccc1)c1nc(-c2cccc(Cl)c2)oc1N1CCOCC1	i	i	i	-33.3	i	10*
COCCCN1C(=O)C(=O)/C(=C(/O)c2ccc(S(=O)(=O)N3CCOCC3)cc2)C1c1ccc(C(C)C)cc1 (configuration not stated)	i	i	i	-51.4	i	i
COc1cccc(NC(=O)c2ccc(NCCCN3CC(C)CC(C)C3)c([N+](=O)[O-])c2)c1 (configuration not stated)	i	i	i	50.6*	i	14*
CCCN1CCC(NC(=O)Cc2cccc(C)c2)CC1	i	i	89*	-4.2	i	i
CC1CCN(CCCNC(=O)c2nn(C)c3c2CS(=O)(=O)c2ccccc2-3)CC1	i	i	i	3.9	i	i
CC12CN3CC(C)(CN(C1)C3c1ccc(Cl)cc1Cl)C2O (configuration not stated)	-6*	i	48*	3.7	i	i
Cc1cc(N/N=C/c2cccc(Cl)c2)nc(-n2nc(C)cc2C)n1	i	i	i	-6.5	i	i
CCN1CCN(c2ccc(S(=O)(=O)N3CCOCC3)cc2NC(=O)c2ccccc2OC(F)F)CC1	i	i	131*	.	i	i
Cc1ccc(CS(=O)(=O)c2cn(CC(=O)Nc3ccon3)c3ccccc23)cc1	i	i	i	.	i	i
Cc1[nH]nc(Nc2ccccc2)c1[N+](=O)[O-]	i	i	i	3.8	i	19*
COc1cccc(CNC(=O)C2CCN(Cc3cnn(-c4ccccc4)c3-n3cccc3)CC2)c1	i	i	44*	23.2	i	i
COc1ccccc1OCC(=O)Nc1ccc(NC(=O)COc2ccccc2OC)cc1	i	i	i	-38.9	i	i
COc1ccc(CNC(=O)COC(=O)c2cccs2)cc1	i	i	i	-9.2	i	i
COC(=O)C1(C)NC(c2ccc(O)cc2)C2C(=O)N(c3ccccc3)C(=O)C21 (configuration not stated)	i	i	i	-1.7	i	i
CCCCCCC(=O)Nc1c2c(nc3ccccc13)N(C)CC2	i	i	i	9.6	i	i
Cc1oc(-c2ccc(Cl)cc2)nc1CN1CCCC(C(=O)NCCCN2CCOCC2)C1 (configuration not stated)	i	i	i	44.9*	i	i
CC1CC(C)CN(CCCNC(=O)c2nn(C)c3c2CS(=O)(=O)c2ccccc2-3)C1 (configuration not stated)	i	i	98*	8.1	i	i
Brc1ccccc1OCCCN1CCCC1	i	i	i	14.4	i	i
O/N=C/c1cn(-c2ccccc2)nc1-c1ccc2c(c1)OCCO2	i	i	i	-7.9	i	24*
O=C(NCc1ccccc1)C12CC3CC(CC(Br)(C3)C1)C2	i	i	i	-15.8	i	i
SMILES	TRPC4 inh	TRPC6 inhibitor	TRPC4 agonist	FID counter	TRPC6 act	TRPC4 potent
CCC(C)NC(=O)[C@@H]1CSC2c3ccccc3C(=O)N21 (some centres not stated)	i	i	i	-7.5	i	i
C=CCNC(=O)/C(C#N)=C/c1ccc(SC)cc1	i	i	i	0.9	i	10*
CN(Cc1ccccc1)C1CCN(Cc2ccccc2[N+](=O)[O-])CC1	i	i	i	17.1	i	i
CCn1c(=O)[nH]c(=O)c2c(N)c(C(=O)c3cc(F)ccc3F)sc21	i	i	i	-13.7	i	10*
CN(CCC(=O)Nc1ccc2c(c1)OCO2)Cc1ccccc1	i	i	53*	3.5	i	i
O=C1OC(N2CCN(C/C=C/c3ccccc3)CC2)c2ccccc21 (configuration not stated)	i	i	83*	3.5	i	i
O=S(=O)(c1ccccc1)c1nc(-c2ccccc2)oc1N1CCOCC1	i	i	i	-4.4	i	i
O=S(=O)(c1ccc(S(=O)(=O)N2CCN(C/C=C/c3ccccc3)CC2)cc1)N1CCCC1	i	i	i	-1.4	i	i
CCN1CCN(S(=O)(=O)c2ccc(Cl)c(C(=O)NCc3ccco3)c2)CC1	i	i	i	.	i	i
CN(C)c1ccc(C2N3CC4(C)CN2CC(C)(C3)C4O)cc1 (configuration not stated)	i	i	i	-3.0	i	i
CN1C(C(=O)Nc2cccc(O)c2)=CC(c2ccco2)=NS1(=O)=O	i	i	i	-5.6	i	i
Cc1ccc(CS(=O)(=O)CCC(=O)NCCC2=CCCCC2)cc1	i	i	i	-4.7	i	17*
Cc1nn(-c2cccc(Cl)c2)c2nc(C(F)(F)F)[nH]c(=O)c12	-8*	i	i	-2.0	i	i
C=CCn1cc(CN2CCC(C(=O)Nc3cccc(-c4cccc(Cl)c4)c3)CC2)c(C)n1	i	i	i	40.8*	i	i
Cc1cc(N2CCCCC2)nc2ccccc12	-6*	i	i	0.1	i	i
Cc1cc(N2CCCCCC2)nc2ccccc12	-6*	i	i	5.2	i	i
CC(=O)NS(=O)(=O)c1ccc(NC(=O)CCC(=O)Oc2ccc(C)cc2)cc1	i	i	i	-4.2	i	11*
O=C(O)c1ccccc1-c1nnc2c(Cl)cc(C(F)(F)F)cn12	i	i	i	-1.2	i	i
O=C1CCCCN1CCCC(=O)N1CCCC(Nc2ccccc2)C1 (configuration not stated)	i	i	i	-15.8	i	i
Cc1nn(CC(=O)NCCCN2CCC(N3CCCCC3)CC2)c(=O)c2cc(-c3ccccc3)nn12	i	i	i	38.4*	i	i
CCn1c(C2CC(=O)N(Cc3ccccc3)C2)nc2ccccc21 (configuration not stated)	i	i	i	-32.5	i	16*
